{"source": "paper PMC5388221", "about": "(Drug Design, Development and Therapy, 2017)", "key": {"[1]": {"tested_on": "bloodstream trypomastigotes (BTs) of T. cruzi (Y strain)", "assay": "Trypanocidal assay against bloodstream trypomastigotes", "assay_type": "cell-based, Trypanosoma cruzi", "conditions": "for SI (LC50/EC50), BTs: LC50 on cardiac cells at 24 h, BTs 24 h/37°C; for EC50: read-out: EC50 (µM), BTs", "outline": "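Bloodstream trypomastigotes come from Swiss mice at peak parasitemia. They are incubated at 5×10^6/mL in RPMI 1640 plus 10% fetal bovine serum with serial dilutions of test compound (0.001–10.6 µM) for 24 h at 37°C. Motile live parasites are counted by light microscopy in a Neubauer chamber; EC50 is a 50% drop versus untreated. SI = 24 h MTT LC50 on uninfected mouse cardiac cells/EC50.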"}, "[2]": {"tested_on": "intracellular amastigotes of T. cruzi (Y strain)", "assay": "Effect against intracellular parasites in infected cardiac cell cultures", "assay_type": "cell-based, Trypanosoma cruzi", "conditions": "for SI (LC50/EC50), intracellular amastigotes: LC50 on cardiac cells at 48 h, 48 h/37°C", "outline": "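T. cruzi Y strain infects primary embryonic Swiss mouse cardiac cells (parasite:host 10:1, 24 h), which are then washed. Cells are exposed to test compound (0.043–3.5 µM) for 48 h at 37°C in 5% CO2, then Bouin-fixed and Giemsa-stained. Infective index is % infected cells × mean parasites per infected cell; EC50 is 50% index reduction versus untreated. SI = 48 h MTT LC50 (uninfected cells)/EC50.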"}, "[3]": {"tested_on": "intracellular amastigotes of T. cruzi (Y strain)", "conditions": "read-out: EC50, infection of T. cruzi-infected CCs; after 48 h of treatment; cited from earlier work"}, "[4]": {"conditions": "fast plasmatic clearance profile; cited from earlier work"}}, "note": "Like-named read-outs stand apart in the source and are kept apart here."}
{"compound": "2,5-Bis[2-(2,2,2-trifluoroethoxy)-4-(2-pyridylimino)aminophenyl]furan [DB1959]", "values": [{"measurement": "SI (LC50/EC50), BTs", "setting": "[1]", "value": 45}, {"measurement": "EC50", "setting": "[1]; 24 h/37°C, Y strain", "value": "0.078 ± 0.01", "unit": "µM"}, {"measurement": "SI (LC50/EC50), intracellular amastigotes", "setting": "[2]", "value": 1.6}]}
{"compound": "2,5-Bis[2-isobutoxy-4-(2-pyridylimino) aminophenyl]furan hydrochloride [DB1890B]", "values": [{"measurement": "SI (LC50/EC50), BTs", "setting": "[1]", "value": 760}, {"measurement": "EC50", "setting": "[1]; 24 h/37°C, Y strain", "value": "0.014 ± 0.007", "unit": "µM"}, {"measurement": "SI (LC50/EC50), intracellular amastigotes", "setting": "[2]", "value": 9.7}, {"measurement": "EC50", "setting": "[3]", "value": 900, "unit": "nM"}]}
{"compound": "2,5-Bis[2-isopropoxy-4-(2-pyridylimino) aminophenyl]thiophene [DB1957]", "values": [{"measurement": "SI (LC50/EC50), BTs", "setting": "[1]", "value": 17}, {"measurement": "EC50", "setting": "[1]; 24 h/37°C, Y strain", "value": "0.068 ± 0.0014", "unit": "µM"}, {"measurement": "SI (LC50/EC50), intracellular amastigotes", "setting": "[2]", "value": 6}]}
{"compound": "O=C(Cn1ccnc1[N+](=O)[O-])NCc1ccccc1", "note": "[Bz, benznidazole, reference compound]", "values": [{"measurement": "SI (LC50/EC50), BTs", "setting": "[1]", "value": ">77"}, {"measurement": "EC50", "setting": "[1]; Trypanosoma cruzi, 24 h", "value": "12.9 ± 1.93", "unit": "µM"}, {"measurement": "SI (LC50/EC50), intracellular amastigotes", "setting": "[2]", "value": ">360"}, {"measurement": "EC50", "setting": "[2]; Trypanosoma cruzi, 48 h, read-out: EC50 (µM), intracellular amastigotes", "value": "3.7 ± 1.72", "unit": "µM"}]}
{"compound": "CC(C)Oc1cc(NC(=N)c2ccccn2)ccc1-c1ccc(-c2ccc(NC(=N)c3ccccn3)cc2OC(C)C)s1", "note": "[DB1867, reference compound]", "values": [{"measurement": "EC50", "setting": "[3]", "value": 58, "unit": "nM"}]}
{"compound": "CC1CS(=O)(=O)CCN1/N=C/c1ccc([N+](=O)[O-])o1", "note": "(stereo not shown) [nifurtimox]", "values": [{"measurement": "Half-life", "setting": "[4]", "value": 3, "unit": "h"}]}
